Published values from different studies.
Protocols differ between the studies behind these lines.
Effect on: cell growth or viability

SMILES	cell line	method	time	IC50
OCc1ccc2c(c1C#Cc1ccc(O)cc1)C(c1ccc(O)cc1)(c1ccc(O)cc1)c1cc(O)ccc1-2	MGC-803	MTT	48 h	> 50 µM
Cc1nnc(C(=O)NC(C)(C)c2nc(C(=O)NCc3ccc(F)cc3)c(O)c(=O)n2C)o1	COS-7	ATP luminescence	–	36.4 µM
CC1=C(O)C(=O)C=C2C1=CC=C1[C@@]2(C)CC[C@@]2(C)[C@@H]3C[C@](C)(C(=O)OCCO)CC[C@]3(C)CC[C@]12C	MGC-803	MTT	48 h	0.37 µM
O=c1[nH]c(=O)n([C@H]2C[C@H](O)[C@@H](CO)O2)cc1F	FM3A/0	MTT	72 h	0.0032 µM
COCCCOC(=O)[C@]1(C)CC[C@]2(C)CC[C@]3(C)C4=CC=C5C(=CC(=O)C(O)=C5C)[C@]4(C)CC[C@@]3(C)[C@@H]2C1	MGC-803	MTT	48 h	0.4 µM
CC[C@@H](C)[C@H](N)C(=O)N1Cc2ccccc2C1	Kasumi 1	ATP luminescence	48 h	> 60 µM
Cc1cccc(-n2ncc(Br)c(Br)c2=O)c1	NCI-H2030	resazurin	96 h	0.37 µM
CC(=O)OCCOC(=O)[C@]1(C)CC[C@]2(C)CC[C@]3(C)C4=CC=C5C(=CC(=O)C(O)=C5C)[C@]4(C)CC[C@@]3(C)[C@@H]2C1	MGC-803	MTT	48 h	0.41 µM
Cc1cccc(Nc2ccccc2C(=O)O)c1C	mouse Peritoneal macrophage	crystal violet	72 h	> 200 µM
Cc1ccc(C(=O)N(CCCN)[C@@H](c2nc3cc(Cl)ccc3c(=O)n2Cc2ccccc2)C(C)C)cc1	MM1.S	ATP luminescence	72 h	0.0126 µM
CC1=C(O)C(=O)C=C2C1=CC=C1[C@@]2(C)CC[C@@]2(C)[C@@H]3C[C@](C)(C(=O)OCCCOc4ccccc4)CC[C@]3(C)CC[C@]12C	MGC-803	MTT	48 h	0.46 µM
CC(C)C[C@H](NC(=O)[C@H](Cc1ccccc1)NC(=O)c1cnccn1)B(O)O	NCI-N87	ATP luminescence	–	0.0091 µM
CC[C@H](C)C(=O)O[C@H]1C[C@H](O)C=C2C=C[C@H](C)[C@H](CC[C@@H](O)C[C@@H](O)CC(=O)O)[C@H]21	SW480	SRB	72 h	> 200 mg/L
Nc1ccn([C@@H]2O[C@H](CO)[C@@H](O)C2(F)F)c(=O)n1	143B	resazurin	72 h	0.0089 µM
O=C(O)c1cc(O)c(O)c(O)c1	PC-12	MTT	–	> 100 µM
O=C(c1ccc(OCCN2CCCCC2)cc1)c1c(-c2ccc(O)cc2)sc2cc(O)ccc12	COS-7	ATP luminescence	–	20.1 µM
CC1(C)CC[C@]2(C(=O)O)CC[C@]3(C)C(=CC[C@@H]4[C@@]5(C)CC[C@H](O)C(C)(C)[C@@H]5CC[C@]43C)[C@@H]2C1	ECa-109	MTT	48 h	78.2 µM
CC1=C(O)C(=O)C=C2C1=CC=C1[C@@]2(C)CC[C@@]2(C)[C@@H]3C[C@](C)(C(=O)OCCCCCCO)CC[C@]3(C)CC[C@]12C	MGC-803	MTT	48 h	0.39 µM
COc1cccc2c1C(=O)c1c(O)c3c(c(O)c1C2=O)C[C@@](O)(C(=O)CO)C[C@@H]3O[C@H]1C[C@H](N)[C@H](O)[C@H](C)O1	ECa-109	MTT	48 h	0.17 µM
C#C[C@@]1(O)[C@@H](CO)O[C@@H](n2ccc(N)nc2=O)[C@@H]1O	FM3A/0	MTT	72 h	0.0016 µM
CC1=C(O)C(=O)C=C2C1=CC=C1[C@@]2(C)CC[C@@]2(C)[C@@H]3C[C@](C)(C(=O)OCCCN4C(=O)C5C=CC=CC5C4=O)CC[C@]3(C)CC[C@]12C (stereo partly drawn)	MGC-803	MTT	48 h	0.39 µM
